Activity calls are given as the source filed them. The calls are words filed in the database; no cut-off is given here.
What was measured:
[1] = system: PC-3; experiment: Cytotoxicity against human PC3 cells after 48 hrs by sulforhodamine B assay; format: functional, cell-based; settings: PC-3, 48 h
How it was run: (§1)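 Exponentially growing cells harvested with 0.25% trypsin-EDTA, seeded at 1000–2000 cells/well in supplemented DMEM, left 24 h, then exposed 48 h to a concentration series; 5-fluorouracil as reference. Fixed with 10% TCA 1 h at 4 °C, stained 10 min with 0.4% SRB in 1% acetic acid, dye solubilized in Tris-HCl, OD read at 564 nm. IC50 from Boltzmann sigmoidal nonlinear fit; means of at least three experiments.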

[2] = system: A549; experiment: Cytotoxicity against human A549 cells after 48 hrs by sulforhodamine B assay; format: functional, cell-based; settings: A549, 48 h; how it was run: as §1
[3] = system: PC-3; experiment: Induction of apoptosis in human PC3 cells assessed as wrinkled cells at IC50 after 24 hrs by acridine orange/ethidium bromide staining-based fluorescence microscopic analysis; format: functional, cell-based
[4] = system: PC-3; experiment: Upregulation of p21 protein level in human PC3 cells at IC50 after 48 hrs by immunocytochemical analysis; format: functional, cell-based
[5] = system: A549; experiment: Ratio of 5-fluorouracil IC50 to compound IC50 for human A549 cells; format: functional
[6] = system: HepG2; experiment: Cytotoxicity against human HepG2 cells after 48 hrs by sulforhodamine B assay; format: functional, cell-based; settings: HepG2, 48 h; how it was run: as §1
[7] = system: PC-3; experiment: Cell cycle arrest in human PC3 cells assessed as reduction in accumulation at G2/M phase at IC50 after 24 hrs by propidium iodide staining-based flow cytometric analysis; format: functional
[8] = biological target: T1, CDK6/cyclin D1 (Homo sapiens) (UniProt P24385+Q00534); experiment: Inhibition of CDK6/cyclin D1 (unknown origin) at 10 uM after 20 to 30 mins by scintillation counting analysis relative to control; format: protein-complex assay
[9] = system: PC-3; experiment: Upregulation of p21 protein level in human PC3 cells at IC50 after 48 hrs by Western blotting analysis relative to control; format: functional
[10] = system: PC-3; experiment: Induction of apoptosis in human PC3 cells assessed as increase in caspase-3 level at IC50 uM after 24 hrs by sandwich enzyme immunoassay relative to control; format: functional
[11] = system: PC-3; experiment: Induction of apoptosis in human PC3 cells assessed as condensed and fragmented chromatin at IC50 after 24 hrs by acridine orange/ethidium bromide staining-based fluorescence microscopic analysis; format: functional, cell-based
[12] = system: PC-3; experiment: Induction of apoptosis in human PC3 cells assessed as condensed and fragmented chromatin at IC50 after 48 hrs by acridine orange/ethidium bromide staining-based fluorescence microscopic analysis; format: functional, cell-based
[13] = biological target: T1, CDK6/cyclin D1 (Homo sapiens); experiment: Inhibition of CDK6/cyclin D1 (unknown origin) at 1 uM after 20 to 30 mins by scintillation counting analysis relative to control; format: protein-complex assay
[14] = biological target: Cyclin-dependent kinase 4/cyclin D1 (Homo sapiens) (UniProt P11802+P24385); experiment: Inhibition of CDK4/cyclin D1 (unknown origin) at 10 uM after 20 to 30 mins by scintillation counting analysis relative to control; format: protein-complex assay
[15] = system: PC-3; experiment: Cell cycle arrest in human PC3 cells assessed as increase in accumulation at pre-G phase at IC50 after 48 hrs by propidium iodide staining-based flow cytometric analysis; format: functional
[16] = system: PC-3; experiment: Cell cycle arrest in human PC3 cells assessed as reduction in accumulation at S phase at IC50 after 24 hrs by propidium iodide staining-based flow cytometric analysis; format: functional
[17] = system: MCF7; experiment: Cytotoxicity against human MCF7 cells after 48 hrs by sulforhodamine B assay; format: functional, cell-based; settings: MCF7, 48 h; how it was run: as §1
[18] = system: PC-3; experiment: Cell cycle arrest in human PC3 cells assessed as accumulation at G0/G1 phase at IC50 after 24 hrs by propidium iodide staining-based flow cytometric analysis; format: functional
[19] = system: PC-3; experiment: Induction of apoptosis in human PC3 cells assessed as increase in caspase-3 level at IC50 uM after 48 hrs by sandwich enzyme immunoassay relative to control; format: functional

Compound | IC50 [1] [µM] | IC50 [2] [µM] | other results
Cc1n[nH]c2nc3nc(-c4cccs4)cc(-c4ccccc4)c3c(=O)n12 | 83.9 | 55.5 | 
CCOC(=O)c1nn(-c2ccc(Cl)cc2)c2nc3nc(-c4cccs4)cc(-c4ccccc4)c3c(=O)n12 | 37.4 | 72.6 | 
Nc1n[nH]c2nc3nc(-c4cccs4)cc(-c4ccccc4)c3c(=O)n12 | 12.3 | 43.7 | 
CC(=O)c1nn(-c2ccccc2)c2nc3nc(-c4cccs4)cc(-c4ccccc4)c3c(=O)n12 | 32.3 | 58.3 | 
Cc1ccc(/C=N/Nc2nc3nc(-c4cccs4)cc(-c4ccccc4)c3c(=O)[nH]2)cc1 | 0.63 | 56.6 | 
O=c1[nH]cc(F)c(=O)[nH]1 [FLUOROURACIL] | 12 | 4.21 | 
O=c1[nH]c(N/N=C/c2ccc(Cl)cc2)nc2nc(-c3cccs3)cc(-c3ccccc3)c12 | 23.8 | 40.8 | 
CC(=O)c1nn(-c2ccc(Cl)cc2)c2nc3nc(-c4cccs4)cc(-c4ccccc4)c3c(=O)n12 | 22.9 | 30.6 | 
CCOC(=O)c1nn(-c2ccc(C)cc2)c2nc3nc(-c4cccs4)cc(-c4ccccc4)c3c(=O)n12 | 33.3 | 37.8 | 
COc1ccc(-n2nc(C(C)=O)n3c(=O)c4c(-c5ccccc5)cc(-c5cccs5)nc4nc23)cc1 | 19.5 | 24.6 | 
COc1ccc(/C=N/Nc2nc3nc(-c4cccs4)cc(-c4ccccc4)c3c(=O)[nH]2)cc1 | 18.2 | 18.7 | 
O=c1[nH]c(N/N=C/c2ccccc2)nc2nc(-c3cccs3)cc(-c3ccccc3)c12 | 26.8 | 32.1 | 
CCOC(=O)c1nn(-c2ccccc2)c2nc3nc(-c4cccs4)cc(-c4ccccc4)c3c(=O)n12 | 33.6 | 26.6 | 
CC(=O)c1nn(-c2ccc(S(N)(=O)=O)cc2)c2nc3nc(-c4cccs4)cc(-c4ccccc4)c3c(=O)n12 | 0.36 | 0.41 | Activity [3]: Active; Activity [4]: Active; Ratio IC50 [5]: 10; IC50 [6]: 56.6 µM; Activity [7]: Active; inhibition [8]: 1%; fold change (FC) [9]: 1.7; fold change (FC) [10]: 1.5; Activity [11]: Active; Activity [12]: Active; inhibition [13]: 2%; inhibition [14]: 5%; Activity [15]: Active; Activity [16]: Active; IC50 [17]: 38 µM; Activity [18]: Active; fold change (FC) [19]: 2
CC(=O)c1nn(-c2ccc(F)cc2)c2nc3nc(-c4cccs4)cc(-c4ccccc4)c3c(=O)n12 | 35.9 | 39.1 | 
O=c1[nH][nH]c2nc3nc(-c4cccs4)cc(-c4ccccc4)c3c(=O)n12 | 12.7 | 14.7 | 
CC(=O)c1nn(-c2ccc(C)cc2)c2nc3nc(-c4cccs4)cc(-c4ccccc4)c3c(=O)n12 | 16.9 | 19.3 | 
O=c1c2c(-c3ccccc3)cc(-c3cccs3)nc2nc2[nH][nH]c(=S)n12 | 32.4 | 54.1 | 
O=c1[nH]c(N/N=C/c2ccc(F)cc2)nc2nc(-c3cccs3)cc(-c3ccccc3)c12 | 1.54 | 3.36 | 
O=c1c2c(-c3ccccc3)cc(-c3cccs3)nc2nc2[nH]ncn12 | 11.7 | 21.7 | 
CCOC(=O)c1nn(-c2ccc(S(N)(=O)=O)cc2)c2nc3nc(-c4cccs4)cc(-c4ccccc4)c3c(=O)n12 | 7.15 | 16.4 | 
